Laboratory results from ChEMBL document CHEMBL1143049, “Preparation, biological activity and endogenous occurrence of N6-benzyladenosines” (Bioorg Med Chem, 2007).

Tests used:
G-361 = assay: Antitumor activity against human G361 cells after 72 hrs by Calcein AM assay; type: functional, cell-based; settings: G-361, 72 h
Procedure, shortened: (§1)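 Cells grown in DMEM at 37 °C under 5% CO2. Compounds added after 12 h preincubation in 96-well plates, final 0.5-170 μM, with 0.6% final DMSO, then 72 h exposure. Viable cells stained with Calcein AM for 1 h and read at 485/538 nm. IC50 (concentration lethal to 50% of cells) taken from dose-response curves. Run in quadruplicate.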

Amaranthus = assay: Cytokinin activity in Amaranthus cotyledons assessed as dark induction of betacyanin synthesis at 0.1 mmol/L relative to 6-Benzylaminopurine; type: functional
Procedure, shortened: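 Dark induction of betacyanin in excised Amaranthus cotyledons. DMSO stock brought to 10^-3 M in water, diluted into assay medium (DMSO ≤0.2%). Tested over 10^-4 to 10^-8 M, five replicates per concentration, assay repeated at least three times. Response at the optimal concentration expressed relative to BAP at its optimum (set to 100).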

Triticum aestivum = assay: Cytokinin activity in wheat assessed as retention of chlorophyll in excised wheat leaves at 0.1 mmol/L relative to 6-Benzylaminopurine by senescence assay; type: functional
Procedure, shortened: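 Senescence assay measuring chlorophyll retention in excised wheat leaves. DMSO stocks brought to 10^-3 M with water, then diluted in assay medium to a final DMSO of at most 0.2%. Concentrations 10^-4 to 10^-8 M, quintuplicate, repeated at least three times. Response at the optimal concentration normalised to BAP optimum = 100.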

Nicotiana tabacum = assay: Cytokinin activity in tobacco assessed as stimulation of callus growth at 1 umol/L relative to 6-Benzylaminopurine; type: functional
Procedure, shortened: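 Stimulation of tobacco callus growth. Compounds dissolved in DMSO, brought to 10^-3 M in water and diluted into medium (DMSO ≤0.2%). Range 10^-4 to 10^-8 M, five replicates per concentration, at least three independent repeats. Activity at the optimal concentration given relative to BAP's optimal response, taken as 100.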

HOS = assay: Antitumor activity against human HOS cells after 72 hrs by Calcein AM assay; type: functional, cell-based; procedure, shortened: as §1
K562 = assay: Antitumor activity against human K562 cells after 72 hrs by Calcein AM assay; type: functional, cell-based; settings: K562, 72 h; procedure, shortened: as §1
[1] = Antitumor activity against human MCF cells after 72 hrs by Calcein AM assay; type: functional, cell-based; procedure, shortened: as §1
CCRF-CEM = assay: Antitumor activity against human CEM cells after 72 hrs by Calcein AM assay; type: functional, cell-based; procedure, shortened: as §1
HL-60 = assay: Antitumor activity against human HL60 cells after 72 hrs by Calcein AM assay; type: functional, cell-based; settings: HL-60, 72 h; procedure, shortened: as §1
B16 = assay: Antitumor activity against mouse B16 cells after 72 hrs by Calcein AM assay; type: functional, cell-based; settings: B16, 72 h; procedure, shortened: as §1
[2] = Cytotoxicity against mouse NIH 3T3 cells after 72 hrs by Calcein AM assay; type: cell-based; settings: NIH3T3, 72 h; procedure, shortened: as §1

Compound | IC50 (G-361) | IC50 (HOS) | IC50 (K562) | IC50 [1] | IC50 (CCRF-CEM) | IC50 (HL-60) | IC50 (B16) | Activity (Amaranthus) | Activity (Triticum aestivum) | Activity (Nicotiana tabacum) | IC50 [2] | Activity (Nicotiana tabacum; in the assay text read “at 10 umol/L” for “at 1 umol/L”)
OC[C@H]1O[C@@H](n2cnc3c(NCc4cccc(C(F)(F)F)c4)ncnc32)[C@H](O)[C@@H]1O | > 167 µM | > 167 µM | > 167 µM | > 167 µM | – | – | – | 93% | 95% | 85% | – | –
OC[C@H]1O[C@@H](n2cnc3c(NCc4ccc(C(F)(F)F)cc4)ncnc32)[C@H](O)[C@@H]1O | > 167 µM | > 167 µM | > 167 µM | > 167 µM | – | – | – | 14% | 52% | – | – | –
COc1cccc(OC)c1CNc1ncnc2c1ncn2[C@@H]1O[C@H](CO)[C@@H](O)[C@H]1O | – | – | – | – | – | – | – | 54% | 68% | – | – | –
OC[C@H]1O[C@@H](n2cnc3c(NCc4ccccc4C(F)(F)F)ncnc32)C(O)C1O (stereo partly specified) | > 167 µM | > 167 µM | > 167 µM | > 167 µM | – | – | – | 121% | 40% | – | – | –
OC[C@H]1O[C@@H](n2cnc3c(NCc4cc(O)cc(O)c4)ncnc32)[C@H](O)[C@@H]1O | > 167 µM | > 167 µM | > 167 µM | > 167 µM | – | – | – | 31% | 96% | – | – | –
OC[C@H]1O[C@@H](n2cnc3c(NCc4cccc(I)c4)ncnc32)[C@H](O)[C@@H]1O | – | – | – | – | – | – | – | 102% | 58% | 45% | – | –
OC[C@H]1O[C@@H](n2cnc3c(NCc4ccc(F)c(Cl)c4)ncnc32)[C@H](O)[C@@H]1O | > 167 µM | > 167 µM | 5.5 µM | > 167 µM | 3.4 µM | 3.5 µM | 167 µM | 82% | 156% | 87% | > 167 µM | –
OC[C@H]1O[C@@H](n2cnc3c(NCc4cccc(OC(F)(F)F)c4)ncnc32)[C@H](O)[C@@H]1O | > 167 µM | > 167 µM | > 167 µM | > 167 µM | – | – | – | 104% | 90% | 86% | – | –
OC[C@H]1O[C@@H](n2cnc3c(NCc4ccc(OC(F)(F)F)cc4)ncnc32)[C@H](O)[C@@H]1O | > 167 µM | > 167 µM | > 167 µM | > 167 µM | – | – | – | 21% | 3% | – | – | –
OC[C@H]1O[C@@H](n2cnc3c(NCc4ccc(Br)cc4)ncnc32)[C@H](O)[C@@H]1O | > 167 µM | > 167 µM | 68.2 µM | > 167 µM | 20.6 µM | 47.4 µM | > 167 µM | 30% | 76% | 16% | > 167 µM | –
Cc1ccc(CNc2ncnc3c2ncn3[C@@H]2O[C@H](CO)[C@@H](O)[C@H]2O)cc1 | – | > 167 µM | > 167 µM | > 167 µM | > 167 µM | > 167 µM | – | 49% | 54.5% | 35% | > 167 µM | –
OC[C@H]1O[C@@H](n2cnc3c(NCc4ccc(Cl)c(Cl)c4)ncnc32)[C@H](O)[C@@H]1O | 145 µM | > 167 µM | 10.8 µM | 88.8 µM | 3.8 µM | 2 µM | > 167 µM | 68% | 151% | 17% | – | –
OC[C@H]1O[C@@H](n2cnc3c(NCc4c(F)ccc(F)c4F)ncnc32)[C@H](O)[C@@H]1O | > 167 µM | – | > 167 µM | > 167 µM | 90.3 µM | 13 µM | > 167 µM | 94% | 133% | – | – | 92%
OC[C@H]1O[C@@H](n2cnc3c(NCc4cc(F)cc(F)c4)ncnc32)C(O)C1O (stereo partly specified) | > 167 µM | – | > 167 µM | > 167 µM | 24.5 µM | 9.1 µM | > 167 µM | 110% | 195% | 95% | > 167 µM | –

Further lines, with some results ahead:

IC50 (G-361) | IC50 (HOS) | IC50 (K562) | IC50 [1] | IC50 (CCRF-CEM) | IC50 (HL-60) | IC50 (B16) | Compound | Activity (Amaranthus) | Activity (Triticum aestivum) | Activity (Nicotiana tabacum) | IC50 [2] | Activity (Nicotiana tabacum; in the assay text read “at 10 umol/L” for “at 1 umol/L”)
– | – | > 167 µM | > 167 µM | > 167 µM | 20.2 µM | – | COc1cc(CNc2ncnc3c2ncn3[C@@H]2O[C@H](CO)[C@@H](O)[C@H]2O)cc(OC)c1 | 2% | 47% | 11% | – | –
– | > 167 µM | 80.8 µM | 2.2 µM | 12.8 µM | – | – | COc1ccc(CNc2ncnc3c2ncn3C2OC(CO)[C@@H](O)[C@H]2O)c(O)c1 (stereo partly specified) | 0% | 22% | – | – | –
> 167 µM | > 167 µM | > 167 µM | > 167 µM | – | – | – | COc1cc(CNc2ncnc3c2ncn3[C@@H]2O[C@H](CO)[C@@H](O)[C@H]2O)cc(OC)c1O | – | – | – | – | –
> 167 µM | > 167 µM | 81.4 µM | > 167 µM | > 167 µM | > 167 µM | > 167 µM | OC[C@H]1O[C@@H](n2cnc3c(NCc4ccccc4OC(F)(F)F)ncnc32)[C@H](O)[C@@H]1O | 78% | 61% | – | – | –
> 167 µM | > 167 µM | > 167 µM | > 167 µM | 14 µM | 3.3 µM | – | Cc1ccccc1CNc1ncnc2c1ncn2[C@@H]1O[C@H](CO)[C@@H](O)[C@H]1O [METRIFUDIL] | 99% | 141% | 98% | > 167 µM | –
– | – | > 167 µM | > 167 µM | > 167 µM | > 167 µM | – | COc1ccc(CNc2ncnc3c2ncn3[C@@H]2O[C@H](CO)[C@@H](O)[C@H]2O)cc1O | 24% | 19% | – | > 167 µM | –
148 µM | > 167 µM | 27.9 µM | 20.2 µM | 0.3 µM | 0.15 µM | > 167 µM | COc1cccc(CNc2ncnc3c2ncn3[C@@H]2O[C@H](CO)[C@@H](O)[C@H]2O)c1O | 18% | 10% | – | > 167 µM | –
16.9 µM | > 167 µM | 25.8 µM | 5.2 µM | – | – | – | OC[C@H]1O[C@@H](n2cnc3c(NCc4cccc(O)c4O)ncnc32)[C@H](O)[C@@H]1O | 24% | 7% | – | – | –
> 167 µM | > 167 µM | > 167 µM | > 167 µM | – | – | – | COc1cc(O)cc(OC)c1CNc1ncnc2c1ncn2[C@@H]1O[C@H](CO)[C@@H](O)[C@H]1O | 7% | – | – | – | –
> 167 µM | > 167 µM | 9.6 µM | > 167 µM | 7.1 µM | 3.4 µM | > 167 µM | OC[C@H]1O[C@@H](n2cnc3c(NCc4ccc(F)cc4F)ncnc32)[C@H](O)[C@@H]1O | 88% | 171% | 96% | > 167 µM | –
– | > 167 µM | > 167 µM | > 167 µM | > 167 µM | > 167 µM | – | COc1cccc(CNc2ncnc3c2ncn3[C@@H]2O[C@H](CO)[C@@H](O)[C@H]2O)c1OC | 21% | 106% | 5% | – | –
